Measurements from ChEMBL document CHEMBL1135601, “Synthesis and biolocalization of water-soluble sapphyrins” (J Med Chem, 2002).

Experiments:
[1] = Biodistribution after day 1 in mouse tumor; format: ADME, organism-based
Method in brief: (§1)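 Female outbred CD-1 nude mice (18-20 g) bearing subcutaneous human pancreatic adenocarcinoma UB 290896 (2 × 2 mm pieces, right flank; used at tumor diameter 4.5-5.5 mm). Aqueous solution (∼1 mmol L-1) given subcutaneously at 15 µmol kg-1 per day for 3 days. Mice killed 1, 3, 6 or 9 days after the last injection. Five mice per time point, plus 5 noninjected controls.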

[2] = Biodistribution after day 3 in mouse blood; format: ADME, organism-based; method in brief: as §1
[3] = Biodistribution after day 3 in mouse brain; format: ADME, organism-based; method in brief: as §1
[4] = Biodistribution after day 3 in mouse heart; format: ADME, organism-based; method in brief: as §1
[5] = Biodistribution after day 3 in mouse kidney; format: ADME, organism-based; method in brief: as §1
[6] = Biodistribution after day 3 in mouse liver; format: ADME, organism-based; method in brief: as §1
[7] = Biodistribution after day 3 in mouse lung; format: ADME, organism-based; method in brief: as §1
[8] = Biodistribution after day 3 in mouse muscle; format: ADME, organism-based, Muscle tissue; method in brief: as §1
[9] = Biodistribution after day 3 in mouse spleen; format: ADME, organism-based; method in brief: as §1
[10] = Biodistribution after day 3 in mouse tumor; format: ADME, organism-based; method in brief: as §1
[11] = Biodistribution after day 6 in mouse blood; format: ADME, organism-based; method in brief: as §1
[12] = Biodistribution after day 6 in mouse brain; format: ADME, organism-based; method in brief: as §1
[13] = Biodistribution after day 6 in mouse heart; format: ADME, organism-based; method in brief: as §1
[14] = Biodistribution after day 6 in mouse kidney; format: ADME, organism-based; method in brief: as §1
[15] = Biodistribution after day 6 in mouse lung; format: ADME, organism-based; method in brief: as §1
[16] = Biodistribution after day 6 in mouse muscle; format: ADME, organism-based, Muscle tissue; method in brief: as §1
[17] = Biodistribution after day 6 in mouse spleen; format: ADME, organism-based; method in brief: as §1
[18] = Biodistribution after day 6 in mouse tumor; format: ADME, organism-based; method in brief: as §1
[19] = Biodistribution after day 1 in mouse blood; format: ADME, organism-based; method in brief: as §1
[20] = Biodistribution after day 1 in mouse brain; format: ADME, organism-based; method in brief: as §1
[21] = Biodistribution after day 1 in mouse heart; format: ADME, organism-based; method in brief: as §1
[22] = Biodistribution after day 1 in mouse kidney; format: ADME, organism-based; method in brief: as §1
[23] = Biodistribution after day 1 in mouse liver; format: ADME, organism-based; method in brief: as §1
[24] = Biodistribution after day 1 in mouse lung; format: ADME, organism-based; method in brief: as §1
[25] = Biodistribution after day 1 in mouse muscle; format: ADME, organism-based, Muscle tissue; method in brief: as §1
[26] = Biodistribution after day 1 in mouse spleen; format: ADME, organism-based; method in brief: as §1
[27] = Biodistribution after day 6 in mouse liver; format: ADME, organism-based; method in brief: as §1
[28] = Biodistribution after day 9 in mouse tumor; format: ADME, organism-based; method in brief: as §1
[29] = Biodistribution after day 9 in mouse blood; format: ADME, organism-based; method in brief: as §1
[30] = Biodistribution after day 9 in mouse brain; format: ADME, organism-based; method in brief: as §1
[31] = Biodistribution after day 9 in mouse heart; format: ADME, organism-based; method in brief: as §1
[32] = Biodistribution after day 9 in mouse kidney; format: ADME, organism-based; method in brief: as §1
[33] = Biodistribution after day 9 in mouse liver; format: ADME, organism-based; method in brief: as §1
[34] = Biodistribution after day 9 in mouse lung; format: ADME, organism-based; method in brief: as §1
[35] = Biodistribution after day 9 in mouse muscle; format: ADME, organism-based, Muscle tissue; method in brief: as §1
[36] = Biodistribution after day 9 in mouse spleen; format: ADME, organism-based; method in brief: as §1

| SMILES | concentration at 1 day [1] | concentration at 3 day [2] | concentration at 3 day [3] | concentration at 3 day [4] | concentration at 3 day [5] | concentration at 3 day [6] | concentration at 3 day [7] | concentration at 3 day [8] | concentration at 3 day [9] | concentration at 3 day [10] | concentration at 6 day [11] | concentration at 6 day [12] | concentration at 6 day [13] | concentration at 6 day [14] | concentration at 6 day [15] | concentration at 6 day [16] | concentration at 6 day [17] | concentration at 6 day [18] | concentration at 1 day [19] | concentration at 1 day [20] | other results |
| --- | --- | --- | --- | --- | --- | --- | --- | --- | --- | --- | --- | --- | --- | --- | --- | --- | --- | --- | --- | --- | --- |
| CCc1c(CC)c2cc3nc(cc4[nH]c(c(C)c4CC)c4[nH]c(cc5nc(cc1[nH]2)C(CCC(=O)N(CCO)CCO)=C5C)c(CC)c4C)C(C)=C3CCC(=O)N(CCO)CCO [SAPPHYRIN] | 109000 ng/g | 900 ng/g | 270 ng/g | 960 ng/g | 330 ng/g | 1500 ng/g | 710 ng/g | 760 ng/g | 1390 ng/g | 220000 ng/g | 500 ng/g | 290 ng/g | 760 ng/g | 460 ng/g | 710 ng/g | 710 ng/g | 960 ng/g | 130000 ng/g | 500 ng/g | 240 ng/g | concentration at 1 day [21]: 950 ng/g; concentration at 1 day [22]: 440 ng/g; concentration at 1 day [23]: 1420 ng/g; concentration at 1 day [24]: 480 ng/g; concentration at 1 day [25]: 1020 ng/g; concentration at 1 day [26]: 1290 ng/g; concentration at 6 day [27]: 1200 ng/g |
| CCc1c(CC)c2cc3nc(cc4[nH]c(c(C)c4CC)c4[nH]c(cc5nc(cc1[nH]2)C(CCC(=O)NCCN(CCN)CCN)=C5C)c(CC)c4C)C(C)=C3CCC(=O)NCCN(CCN)CCN | 58000 ng/g | 3400 ng/g | 400 ng/g | 10700 ng/g | 5700 ng/g | 13000 ng/g | 13000 ng/g | 36000 ng/g | 8000 ng/g | 89000 ng/g | 1170 ng/g | 160 ng/g | 5200 ng/g | 1700 ng/g | 3200 ng/g | 22000 ng/g | 3900 ng/g | 49000 ng/g | 950 ng/g | 870 ng/g | concentration at 1 day [21]: 3100 ng/g; concentration at 1 day [22]: 2800 ng/g; concentration at 1 day [23]: 1030 ng/g; concentration at 1 day [24]: 2500 ng/g; concentration at 1 day [25]: 3600 ng/g; concentration at 1 day [26]: 4100 ng/g; concentration at 6 day [27]: 10000 ng/g |
| CCc1c(CC)c2cc3nc(cc4[nH]c(c(C)c4CC)c4[nH]c(cc5nc(cc1[nH]2)C(CCC(=O)NCCOCCOCCO)=C5C)c(CC)c4C)C(C)=C3CCC(=O)NCCOCCOCCO | 22000 ng/g | 9300 ng/g | 4300 ng/g | 7800 ng/g | 59000 ng/g | 61000 ng/g | 11000 ng/g | 9300 ng/g | 11000 ng/g | 130000 ng/g | 3400 ng/g | 4300 ng/g | 4800 ng/g | 52000 ng/g | 19000 ng/g | 3400 ng/g | 14000 ng/g | 180000 ng/g | 7000 ng/g | 2700 ng/g | concentration at 1 day [21]: 8000 ng/g; concentration at 1 day [22]: 3100 ng/g; concentration at 1 day [23]: 14000 ng/g; concentration at 1 day [24]: 13000 ng/g; concentration at 1 day [25]: 10000 ng/g; concentration at 1 day [26]: 4600 ng/g; concentration at 6 day [27]: 16000 ng/g |
| C=CC1=C(C)c2cc3nc(cc4[nH]c(cc5[nH]c(cc1n2)c(C)c5CCC(=O)NC1C(O)OC(CO)C(O)C1O)c(CCC(=O)NC1C(O)OC(CO)C(O)C1O)c4C)C(C=C)=C3C (stereo not given) [PORPHYRIN] | 34000 ng/g | 900 ng/g | 410 ng/g | 1450 ng/g | 3100 ng/g | 800 ng/g | 1700 ng/g | 4200 ng/g | 16000 ng/g | 131000 ng/g | 980 ng/g | 320 ng/g | 1700 ng/g | 4300 ng/g | 1400 ng/g | 5100 ng/g | 12000 ng/g | 260000 ng/g | 1090 ng/g | 420 ng/g | concentration at 9 day [28]: 37000 ng/g; concentration at 9 day [29]: 800 ng/g; concentration at 9 day [30]: 370 ng/g; concentration at 9 day [31]: 2400 ng/g; concentration at 9 day [32]: 510 ng/g; concentration at 9 day [33]: 960 ng/g; concentration at 9 day [34]: 2300 ng/g; concentration at 9 day [35]: 3600 ng/g; concentration at 9 day [36]: 9000 ng/g; concentration at 1 day [21]: 2700 ng/g; concentration at 1 day [22]: 700 ng/g; concentration at 1 day [23]: 1100 ng/g; concentration at 1 day [24]: 2000 ng/g; concentration at 1 day [25]: 3500 ng/g; concentration at 1 day [26]: 22000 ng/g; concentration at 6 day [27]: 1320 ng/g |
| CCc1c(CC)c2cc3nc(cc4[nH]c(c(C)c4CC)c4[nH]c(cc5nc(cc1[nH]2)C(CCC(=O)NC1C(O)OC(CO)C(O)C1O)=C5C)c(CC)c4C)C(C)=C3CCC(=O)NC1C(O)OC(CO)C(O)C1O (stereo not given) | 32000 ng/g | 2000 ng/g | 770 ng/g | 9000 ng/g | 1900 ng/g | 430 ng/g | 8000 ng/g | 21000 ng/g | 7800 ng/g | 66000 ng/g | 2200 ng/g | 750 ng/g | 6400 ng/g | 1500 ng/g | 6000 ng/g | 17000 ng/g | 8000 ng/g | 330000 ng/g | 1440 ng/g | 550 ng/g | concentration at 9 day [28]: 23000 ng/g; concentration at 9 day [29]: 1500 ng/g; concentration at 9 day [30]: 520 ng/g; concentration at 9 day [31]: 6000 ng/g; concentration at 9 day [32]: 2800 ng/g; concentration at 9 day [33]: 470 ng/g; concentration at 9 day [34]: 8000 ng/g; concentration at 9 day [35]: 11000 ng/g; concentration at 9 day [36]: 9700 ng/g; concentration at 1 day [21]: 5400 ng/g; concentration at 1 day [22]: 1100 ng/g; concentration at 1 day [23]: 290 ng/g; concentration at 1 day [24]: 4900 ng/g; concentration at 1 day [25]: 8000 ng/g; concentration at 1 day [26]: 3600 ng/g; concentration at 6 day [27]: 370 ng/g |
| CCC1=C(CC)c2cc3[nH]c(cc4[nH]c(c(C)c4CC)c4[nH]c(cc5nc(cc1n2)C(CCC(=O)NCCOCCOCCN)=C5C)c(CC)c4C)c(C)c3CCC(=O)NCCOCCOCCN | 4200 ng/g | 3020 ng/g | 5000 ng/g | 15500 ng/g | 6800 ng/g | 25000 ng/g | 19000 ng/g | 29000 ng/g | 11000 ng/g | 114000 ng/g | 2450 ng/g | 2400 ng/g | 9200 ng/g | 3800 ng/g | 7000 ng/g | 45000 ng/g | 3300 ng/g | 51000 ng/g | 1690 ng/g | 500 ng/g | concentration at 1 day [21]: 2000 ng/g; concentration at 1 day [22]: 640 ng/g; concentration at 1 day [23]: 210 ng/g; concentration at 1 day [24]: 1700 ng/g; concentration at 1 day [25]: 1900 ng/g; concentration at 1 day [26]: 1300 ng/g; concentration at 6 day [27]: 4200 ng/g |
